The MIC is the lowest concentration found to suppress growth. As usually defined, the MBC is the lowest tested concentration that kills the bacteria rather than only halting them. Broadly, the MFC is the smallest concentration meeting the test's criterion for killing the fungus. Lower therefore signals more potent killing.

In brackets after ≈: the same amount, converted by molar mass. Bounds are passed on as bounds.

One experiment has as its system A498. In words: Cytotoxicity against human A498 cells assessed as growth inhibition at 10 uM after 48 hrs by SRB assay. The format is functional. As to conditions: A498, 48 h, read-out: GI. The method in brief:
(§1)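 NCI-60 one-dose primary screen run by the NCI Drug Evaluation Branch across the full 60-line panel. Single high-dose treatment with 48 h continuous drug exposure. Cell growth estimated by sulforhodamine B protein staining. Results given as percent growth of treated cells and expressed as percentage growth inhibition.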
For `CCOC(=O)c1sc(NC(=O)c2cc(OC)c(OC)c(OC)c2)nc1C`, the inhibition of growth at 10 µM was found to be 11.4%.
On to `Cc1nc(N)sc1C(=O)Nc1ccc(F)cc1`, for which the inhibition of growth at 10 µM came out at 3.67%.
Take `Cc1nc(NC(=S)Nc2ccc(F)cc2)sc1C(=O)NN`: the inhibition of growth at 10 µM is under 10%.
The same measure, in the same setting: to `CCOC(=O)c1sc(NC(=O)Nc2ccccc2)nc1C` belongs 28.9%.

The next experiment has as its system NCI-H322M. In words: Cytotoxicity against human NCI-H322M cells assessed as growth inhibition at 10 uM after 48 hrs by SRB assay. The format is functional. As to conditions: read-out: GI. The method in brief:
as §1
For orientation: In SRB staining, fixed cells bind dye roughly in proportion to their protein.
For `CCOC(=O)c1sc(NC(=O)c2cc(OC)c(OC)c(OC)c2)nc1C`, the inhibition of growth at 10 µM was under 10%.
On to `Cc1nc(N)sc1C(=O)Nc1ccc(F)cc1`, for which the inhibition of growth at 10 µM was 2.56%.
On to `Cc1nc(NC(=S)Nc2ccc(F)cc2)sc1C(=O)NN`, for which the inhibition of growth at 10 µM amounted to 15.1%.
Turning to `CCOC(=O)c1sc(NC(=O)Nc2ccccc2)nc1C`, the inhibition of growth at 10 µM was under 10%.

The test system of the next experiment is Escherichia coli. Description: Antibacterial activity against Escherichia coli ATCC 25922 assessed as growth inhibition after 48 hrs by two-fold serial dilution assay. The format is functional. As to conditions: ATCC 25922, 48 h. The method in brief:
(§2)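 Twofold serial broth dilution run on compounds giving inhibition zones of 13 mm or more. Organisms pre-grown in suitable broth at 37 °C, 24 h for bacteria and 48 h for fungi. Dilution series 200, 100, 50, 25, 12.5, 6.25. Each 5 mL tube inoculated with 0.1 mL and incubated 37 °C for 48 h. Tubes scored for presence or absence of growth.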
For the compound `CCOC(=O)c1sc(NC(=O)c2cc(OC)c(OC)c(OC)c2)nc1C`, the MIC amounted to 12.5 µg/mL (≈ 32.9 µM).
On the same count and under the same terms, to `Cc1nc(N)sc1C(=O)Nc1ccc(F)cc1` belongs 50 µg/mL (≈ 199 µM).
Still for that read-out and setting: to `Cc1nc(NC(=S)Nc2ccc(F)cc2)sc1C(=O)NN` belongs 12.5 µg/mL (≈ 38.4 µM); to `CCOC(=O)c1sc(NC(=O)Nc2ccccc2)nc1C`, 25 µg/mL (≈ 81.9 µM).

The test system of another experiment is MCF7. In words: Cytotoxicity against human MCF7 cells assessed as growth inhibition at 10 uM after 48 hrs by SRB assay. The format is functional. The settings on record: MCF7, 48 h, read-out: GI. Summed up:
as §1
For the compound `CCOC(=O)c1sc(NC(=O)c2cc(OC)c(OC)c(OC)c2)nc1C`, the inhibition of growth at 10 µM worked out at 12.5%.
Turning to `Cc1nc(N)sc1C(=O)Nc1ccc(F)cc1`, the inhibition of growth at 10 µM came to 2.21%.
Consider `Cc1nc(NC(=S)Nc2ccc(F)cc2)sc1C(=O)NN`, for which the inhibition of growth at 10 µM was under 10%.
For the compound `CCOC(=O)c1sc(NC(=O)Nc2ccccc2)nc1C`, the inhibition of growth at 10 µM stood at 7.17%.

Test system in another experiment: not listed separately
Description: Cytotoxicity against human Hs578T cells assessed as growth inhibition at 10 uM after 48 hrs by SRB assay. The format is functional. As to conditions: Hs-578T, read-out: GI. The method in brief: as §1
Consider `CCOC(=O)c1sc(NC(=O)c2cc(OC)c(OC)c(OC)c2)nc1C`, for which the inhibition of growth at 10 µM turned out to be 11.2%.
On the same count and under the same terms, to `Cc1nc(N)sc1C(=O)Nc1ccc(F)cc1` belongs 14.2%; to `Cc1nc(NC(=S)Nc2ccc(F)cc2)sc1C(=O)NN`, 2.23%; to `CCOC(=O)c1sc(NC(=O)Nc2ccccc2)nc1C`, 6.4%.

In the next experiment the test system is SNB-75. In words: Cytotoxicity against human SNB75 cells assessed as growth inhibition at 10 uM after 48 hrs by SRB assay. The format is functional. The settings on record: SNB-75, 48 h, read-out: GI. Summed up:
as §1
Turning to `CCOC(=O)c1sc(NC(=O)c2cc(OC)c(OC)c(OC)c2)nc1C`, the inhibition of growth at 10 µM worked out at 2.51%.
On to `Cc1nc(N)sc1C(=O)Nc1ccc(F)cc1`, for which the inhibition of growth at 10 µM was found to be 5.4%.
Take `Cc1nc(NC(=S)Nc2ccc(F)cc2)sc1C(=O)NN`: the inhibition of growth at 10 µM is 7.19%.
The same measure, in the same setting: next, `CCOC(=O)c1sc(NC(=O)Nc2ccccc2)nc1C`: 47.2%.

Another experiment concerns HOP-92. In words: Cytotoxicity against human HOP92 cells assessed as growth inhibition at 10 uM after 48 hrs by SRB assay. The format is functional. The settings on record: HOP-92, 48 h, read-out: GI. The method in brief: as §1
For `CCOC(=O)c1sc(NC(=O)c2cc(OC)c(OC)c(OC)c2)nc1C`, the inhibition of growth at 10 µM came to 53.1%.
In the case of `Cc1nc(N)sc1C(=O)Nc1ccc(F)cc1`, the inhibition of growth at 10 µM was under 10%.
`Cc1nc(NC(=S)Nc2ccc(F)cc2)sc1C(=O)NN`: the inhibition of growth at 10 µM was determined as 33.7%.
As for `CCOC(=O)c1sc(NC(=O)Nc2ccccc2)nc1C`, the inhibition of growth at 10 µM came to 64.2%.

Test system in a further experiment: not listed separately
Description: Cytotoxicity against human UO31 cells assessed as growth inhibition at 10 uM after 48 hrs by SRB assay. As to conditions: UO-31, 48 h, read-out: GI. The format is functional. The method in brief:
as §1
Consider `CCOC(=O)c1sc(NC(=O)c2cc(OC)c(OC)c(OC)c2)nc1C`, for which the inhibition of growth at 10 µM was 24.3%.
Regarding `Cc1nc(N)sc1C(=O)Nc1ccc(F)cc1`, the inhibition of growth at 10 µM worked out at 11.8%.
The same measure, in the same setting: to `Cc1nc(NC(=S)Nc2ccc(F)cc2)sc1C(=O)NN` belongs 11%.
In the case of `CCOC(=O)c1sc(NC(=O)Nc2ccccc2)nc1C`, the inhibition of growth at 10 µM turned out to be 16.1%.

In the next experiment the test system is Bacillus spizizenii. Description: Antibacterial activity against Bacillus subtilis ATCC 6633 assessed as growth inhibition at 1 mg/mL after 24 hrs by agar-cup diffusion method. The format is functional. The settings on record: ATCC 6633, 24 h, read-out: DIZ. Summed up: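 Agar-cup diffusion: 1 mL of 6 h broth culture seeded per 100 mL molten sterile agar at 45 °C and poured into plates. 8 mm cups cut, each filled with 0.1 mL of 1 mg/mL test solution. Incubated 37 °C for 24 h, 48 h for C. albicans. DMSO control per organism. Inhibition zone diameter in mm, mean of three measurements.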
For `CCOC(=O)c1sc(NC(=O)c2cc(OC)c(OC)c(OC)c2)nc1C`, the zone of inhibition at 1000 µg/mL was over 13 mm.
For the compound `Cc1nc(N)sc1C(=O)Nc1ccc(F)cc1`, the zone of inhibition at 1000 µg/mL is over 13 mm.
The same measure, in the same setting: to `Cc1nc(NC(=S)Nc2ccc(F)cc2)sc1C(=O)NN` belongs over 13 mm; to `CCOC(=O)c1sc(NC(=O)Nc2ccccc2)nc1C`, over 13 mm.

The test system of the next experiment is Pseudomonas aeruginosa. Description: Bactericidal activity against Pseudomonas aeruginosa ATCC 27853 after 18 hrs. The format is functional. The settings on record: ATCC 27853, 18 h. Summed up: (§3)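 Continuation of the broth-dilution MIC test. A loopful from each tube without visible growth spread on a quarter of a Mueller-Hinton agar plate and incubated 18 h. Lowest concentration giving no growth on subculture taken as the MBC.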
For `CCOC(=O)c1sc(NC(=O)c2cc(OC)c(OC)c(OC)c2)nc1C`, the MBC is 100 µg/mL (≈ 263 µM).
Take `Cc1nc(NC(=S)Nc2ccc(F)cc2)sc1C(=O)NN`: the MBC is 50 µg/mL (≈ 154 µM). This MBC is about 2-fold lower than that of the compound before.
Turning to `CCOC(=O)c1sc(NC(=O)Nc2ccccc2)nc1C`, the MBC worked out at 100 µg/mL (≈ 327 µM).

Test system in another experiment: not listed separately
In words: Cytotoxicity against human NCI-ADR-RES cells assessed as growth inhibition at 10 uM after 48 hrs by SRB assay. Format: functional. The settings on record: read-out: GI. The method in brief: as §1
For `CCOC(=O)c1sc(NC(=O)c2cc(OC)c(OC)c(OC)c2)nc1C`, the inhibition of growth at 10 µM is 4.66%.
Same read-out and setting: next, `Cc1nc(N)sc1C(=O)Nc1ccc(F)cc1`: 2.36%; `Cc1nc(NC(=S)Nc2ccc(F)cc2)sc1C(=O)NN`: 10%.
`CCOC(=O)c1sc(NC(=O)Nc2ccccc2)nc1C`: the inhibition of growth at 10 µM was determined as 13.9%.

The subject of a further experiment is SK-MEL-5. Description: Cytotoxicity against human SK-MEL-5 cells assessed as growth inhibition at 10 uM after 48 hrs by SRB assay. Format: functional. The settings on record: SK-MEL-5, 48 h, read-out: GI. Summed up: as §1
Regarding `CCOC(=O)c1sc(NC(=O)c2cc(OC)c(OC)c(OC)c2)nc1C`, the inhibition of growth at 10 µM worked out at 5.59%.
For `Cc1nc(N)sc1C(=O)Nc1ccc(F)cc1`, the inhibition of growth at 10 µM was found to be 6.65%.
In the case of `Cc1nc(NC(=S)Nc2ccc(F)cc2)sc1C(=O)NN`, the inhibition of growth at 10 µM amounted to 5.01%.
On the same count and under the same terms, next, `CCOC(=O)c1sc(NC(=O)Nc2ccccc2)nc1C`: 4.58%.

Another experiment relates to Candida albicans. In words: Antifungal activity against Candida albicans ATCC 10231 assessed as growth inhibition after 48 hrs by two-fold serial dilution assay. Format: functional. The settings on record: ATCC 10231, 48 h. The method in brief: as §2
Regarding `Cc1nc(N)sc1C(=O)Nc1ccc(F)cc1`, the MIC was determined as 100 µg/mL (≈ 398 µM).
Regarding `Cc1nc(NC(=S)Nc2ccc(F)cc2)sc1C(=O)NN`, the minimum inhibitory concentration (MIC) turned out to be 12.5 µg/mL (≈ 38.4 µM).
As to `CCOC(=O)c1sc(NC(=O)Nc2ccccc2)nc1C`, the MIC is 25 µg/mL (≈ 81.9 µM).

For the next experiment, the system named is MOLT-4. Description: Cytotoxicity against human MOLT4 cells assessed as growth inhibition at 10 uM after 48 hrs by SRB assay. The format is functional. The settings on record: MOLT-4, 48 h, read-out: GI. The method in brief: as §1
In the case of `CCOC(=O)c1sc(NC(=O)c2cc(OC)c(OC)c(OC)c2)nc1C`, the inhibition of growth at 10 µM worked out at 12.4%.
Regarding `Cc1nc(N)sc1C(=O)Nc1ccc(F)cc1`, the inhibition of growth at 10 µM was under 10%.
Turning to `Cc1nc(NC(=S)Nc2ccc(F)cc2)sc1C(=O)NN`, the inhibition of growth at 10 µM was under 10%.
Regarding `CCOC(=O)c1sc(NC(=O)Nc2ccccc2)nc1C`, the inhibition of growth at 10 µM worked out at 23.7%.

The subject of a further experiment is Candida albicans. Description: Fungicidal activity against Candida albicans ATCC 10231 after 18 hrs. The format is functional. The settings on record: ATCC 10231, 18 h. Summed up:
as §3
Turning to `Cc1nc(N)sc1C(=O)Nc1ccc(F)cc1`, the MFC was 100 µg/mL (≈ 398 µM).
As to `Cc1nc(NC(=S)Nc2ccc(F)cc2)sc1C(=O)NN`, the MFC worked out at 12.5 µg/mL (≈ 38.4 µM). This MFC lies about 8-fold lower than the previous one.
`CCOC(=O)c1sc(NC(=O)Nc2ccccc2)nc1C` registered an MFC of 25 µg/mL (≈ 81.9 µM).

The record behind these values is ChEMBL document CHEMBL3124924, “Bifunctional ethyl 2-amino-4-methylthiazole-5-carboxylate derivatives: synthesis and in vitro biological evaluation as antimicrobial and anticancer agents” (2014).
